In ChEMBL document CHEMBL5303300, “EUbOPEN Chemogenomics Library - Multiplex” (2023):
Several values for one entry are separate records, joined by “and”; a condition that tells them apart may be missing. Equal values may be shown once.

Tested on: Fibroblast
Assay: Multiplex assay against human fibroblast
Format: toxicity, cell-based
Conditions: number of replicates 2
Summary of the method: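 Live cells were stained at seeding with Hoechst33342, BioTracker Green Microtubule Cytoskeleton Dye, MitoTracker Red and Annexin V Alexa Fluor 680, then imaged on a CQ1 microscope at 37°C and 5% CO2 after compound addition. CellPathfinder machine-learning gating split cells into Hoechst high-intensity objects or normal cells. Normal cells were split into healthy, pyknosed or fragmented nuclei, and pyknosed cells into mitotic or apoptotic. Tubulin, mitochondrial-mass and membrane-permeability phenotypes are per cents of healthy-nucleus cells.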

[1] = 12 h, 1 µM, compound concentration 1 uM
[2] = 12 h, 10 µM, compound concentration 10 uM
[3] = 24 h, 1 µM, compound concentration 1 uM
[4] = 24 h, 10 µM, compound concentration 10 uM
[5] = 48 h, 1 µM, compound concentration 1 uM
[6] = 48 h, 10 µM, compound concentration 10 uM

## Cn1ncc(NC(=O)c2nc(-c3c(F)cccc3F)sc2N)c1N1CC[C@@H](N)[C@H](F)CC1
[1]
  Population Apoptotic (%): 60% and 38%
  Population Fragmented Nuclei (%): 18%
  Population Healthy Nuclei (%): 67% and 74%
  Population Mitotic Cells (%): 40%
  Population Normal (%): 100% and 99%
  Population Tubulin-Different-Phenotype (%): 14% and 8%
  Total Cell Count: 170 and 268
[2]
  Population Apoptotic (%): 26% and 21%
  Population Fragmented Nuclei (%): 35%
  Population Healthy Nuclei (%): 48% and 47%
  Population Mitotic Cells (%): 73% and 78%
  Population Normal (%): 100%
  Population Tubulin-Different-Phenotype (%): 34% and 25%
  Total Cell Count: 307 and 502
[3]
  Population Apoptotic (%): 65% and 54%
  Population Fragmented Nuclei (%): 15%
  Population Healthy Nuclei (%): 65% and 73%
  Population Mitotic Cells (%): 34% and 45%
  Population Normal (%): 100%
  Population Tubulin-Different-Phenotype (%): 13% and 7%
  Total Cell Count: 172 and 273
[4]
  Population Apoptotic (%): 27% and 21%
  Population Fragmented Nuclei (%): 48% and 56%
  Population Healthy Nuclei (%): 43% and 38%
  Population Mitotic Cells (%): 72% and 78%
  Population Normal (%): 100% and 99%
  Population Tubulin-Different-Phenotype (%): 38% and 31%
  Total Cell Count: 456 and 659
[5]
  Population Apoptotic (%): 80% and 51%
  Population Fragmented Nuclei (%): 20%
  Population Healthy Nuclei (%): 63% and 69%
  Population Mitotic Cells (%): 20% and 48%
  Population Normal (%): 100%
  Total Cell Count: 193 and 286
[6]
  Population Apoptotic (%): 66% and 54%
  Population Fragmented Nuclei (%): 52% and 60%
  Population Healthy Nuclei (%): 45% and 38%
  Population Mitotic Cells (%): 45%
  Population Normal (%): 100%
  Population Tubulin-Different-Phenotype (%): 43% and 27%
  Total Cell Count: 604 and 928

## COc1ncc(-c2cc(-c3ncc(CN4C[C@@H](C)O[C@@H](C)C4)o3)c3cn[nH]c3c2)cc1NS(C)(=O)=O
[1]
  Population Apoptotic (%): 48%
  Population Fragmented Nuclei (%): 7% and 8%
  Population Healthy Nuclei (%): 77% and 70%
  Population Hoechst High Intensity Objects (%): 0%
  Population Membrane Permeable-Phenotype (%): 5% and 10%
  Population Mitochondria Different-Phenotype (%): 0%
  Population Mitotic Cells (%): 51%
  Population Normal (%): 100%
  Population Pyknosed Nuclei (%): 14% and 21%
  Population Tubulin-Different-Phenotype (%): 13% and 11%
  Total Cell Count: 228 and 199
[2]
  Population Apoptotic (%): 30% and 51%
  Population Fragmented Nuclei (%): 4% and 11%
  Population Healthy Nuclei (%): 59% and 66%
  Population Hoechst High Intensity Objects (%): 0%
  Population Membrane Permeable-Phenotype (%): 10% and 9%
  Population Mitochondria Different-Phenotype (%): 3% and 5%
  Population Mitotic Cells (%): 69% and 48%
  Population Normal (%): 100%
  Population Pyknosed Nuclei (%): 35% and 22%
  Population Tubulin-Different-Phenotype (%): 40% and 37%
  Total Cell Count: 129 and 148
[3]
  Population Apoptotic (%): 51% and 60%
  Population Fragmented Nuclei (%): 6% and 9%
  Population Healthy Nuclei (%): 79% and 67%
  Population Hoechst High Intensity Objects (%): 0%
  Population Membrane Permeable-Phenotype (%): 5% and 11%
  Population Mitochondria Different-Phenotype (%): 0%
  Population Mitotic Cells (%): 48% and 39%
  Population Normal (%): 100% and 99%
  Population Pyknosed Nuclei (%): 13% and 23%
  Population Tubulin-Different-Phenotype (%): 9% and 13%
  Total Cell Count: 224 and 204
[4]
  Population Apoptotic (%): 55% and 66%
  Population Fragmented Nuclei (%): 6% and 11%
  Population Healthy Nuclei (%): 62% and 71%
  Population Hoechst High Intensity Objects (%): 0%
  Population Membrane Permeable-Phenotype (%): 0% and 6%
  Population Mitochondria Different-Phenotype (%): 3% and 4%
  Population Mitotic Cells (%): 45% and 33%
  Population Normal (%): 100%
  Population Pyknosed Nuclei (%): 31% and 17%
  Population Tubulin-Different-Phenotype (%): 30% and 25%
  Total Cell Count: 128 and 157
[5]
  Population Apoptotic (%): 69% and 60%
  Population Fragmented Nuclei (%): 12% and 10%
  Population Healthy Nuclei (%): 77% and 74%
  Population Hoechst High Intensity Objects (%): 0%
  Population Membrane Permeable-Phenotype (%): 2% and 7%
  Population Mitochondria Different-Phenotype (%): 0%
  Population Mitotic Cells (%): 30% and 40%
  Population Normal (%): 100% and 99%
  Population Pyknosed Nuclei (%): 9% and 14%
  Population Tubulin-Different-Phenotype (%): 4% and 11%
  Total Cell Count: 235 and 206
[6]
  Population Apoptotic (%): 70% and 78%
  Population Fragmented Nuclei (%): 5% and 13%
  Population Healthy Nuclei (%): 64% and 67%
  Population Hoechst High Intensity Objects (%): 0%
  Population Membrane Permeable-Phenotype (%): 4% and 5%
  Population Mitochondria Different-Phenotype (%): 4% and 1%
  Population Mitotic Cells (%): 30% and 21%
  Population Normal (%): 100% and 99%
  Population Pyknosed Nuclei (%): 29% and 19%
  Population Tubulin-Different-Phenotype (%): 39% and 28%
  Total Cell Count: 134 and 167
